This is a sample that favours compounds with a hit; in the whole collection about 2.5% have one here.
SR-BI DiI inh: mouse SR-BI HDL lipid transfer inhibition; ldlA[mSR-BI] CHO cells, DiI-HDL uptake fluorescence, 3 h; inhibition, % at 12.5 µM; 320,000 tested, 0.96% active; AID 488896;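 active = mean replicate inhibition of at least 70% and a set share of replicates each scoring 70 or more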;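 also: 0% = median of neutral control wells and 100% = median of positive control wells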
Target sequence (Q61009 whole entry, looked up): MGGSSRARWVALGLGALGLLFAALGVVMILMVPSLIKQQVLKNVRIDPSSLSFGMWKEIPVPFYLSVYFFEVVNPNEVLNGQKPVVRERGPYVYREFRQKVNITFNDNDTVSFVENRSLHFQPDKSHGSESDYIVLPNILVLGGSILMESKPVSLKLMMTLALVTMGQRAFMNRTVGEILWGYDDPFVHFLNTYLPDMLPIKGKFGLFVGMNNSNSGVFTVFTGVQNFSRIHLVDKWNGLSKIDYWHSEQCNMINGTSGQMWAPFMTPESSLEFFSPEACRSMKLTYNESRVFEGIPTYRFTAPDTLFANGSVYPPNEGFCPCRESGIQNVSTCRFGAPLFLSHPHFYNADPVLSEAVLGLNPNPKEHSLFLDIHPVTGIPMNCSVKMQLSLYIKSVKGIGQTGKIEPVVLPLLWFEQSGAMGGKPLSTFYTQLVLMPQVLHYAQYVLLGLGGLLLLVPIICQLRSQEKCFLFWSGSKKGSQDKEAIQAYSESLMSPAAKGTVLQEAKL
SR-BI uptake up: activators of SR-BI mediated HDL lipid uptake. CHO ldlA[mSR-BI] cells, DiI-HDL uptake fluorescence, 3 h; 100 = double the neutral-control signal. 320,000 tested, 0.096% active. activation, % at 12.5 µM;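 active = mean replicate activation of at least 60% and every replicate at or above 60%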;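 also: 0% = median plate neutral-control signal and 100% = twice that signal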
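Test system: SR-BI-overexpressing, LDLR-lacking CHO cells. Measured by: DiI fluorescence, bottom read. Medium: Ham's F12 with 0.5% BSA, HEPES 25 mM, pH 7.4. Timing: 3 h uptake period with compound, 37 °C.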
CDK5 inh: inhibitors of human CDK5/p35 kinase | Q00535+Q15078 | Recombinant CDK5/p35, ADP-Glo luminescence, 60 min | inhibition, % at 10 µM | 330,000 tested, 0.01% active;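 active = highest replicate inhibition of at least 50% and at least 75% of replicates reaching 50%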;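 also: plate controls were DMSO neutral control for no effect and GW8510 at 10 µM for full effect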
NSD2 inh: NSD2 (human) methyltransferase inhibition; O96028; NSD2 peptide methylation, AlphaScreen, 120 min; inhibition, % at 12.5 µM; 310,000 tested, 0.54% active; AID 743445
dFosB activator: activators of mouse delta FosB homodimer; P13346; purified delta FosB, TAMRA-CDK5 oligo fluorescence polarization; percent of positive-control signal above neutral wells; activation, % at 25 µM; 340,000 tested, 0.99% active;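 active = mean activation above about 17%, with every replicate also reaching it, limit read from the data, passing the limit was not always enough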
Dyrk1A ADPGlo: Dyrk1A (rat) kinase inhibition; inhibition, % at 12.5 µM; 310,000 tested, 0.43% active; ADP-Glo luminescence, NFATc1 peptide; Q63470;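 also: plate controls were vehicle with enzyme for no effect and no enzyme for full effect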
* hit, by the source's call; nt = no result given. Rule as the data show it, unless noted: active = inhibition above about 50%; inactive = the rest.

SMILES	SR-BI DiI inh	SR-BI uptake up	CDK5 inh	NSD2 inh	dFosB activator	Dyrk1A ADPGlo
O=C(Nc1ccc(N2CCCC2)c(Cl)c1)c1ccc([N+](=O)[O-])cc1	75*	-75	-1	4	-4	3
Cc1cc(NC(=O)COC(=O)c2cc([N+](=O)[O-])ccc2N2CCOCC2)ccc1Br	71*	-71	1	-2	5	9
CCOC(=O)c1c(C(F)(F)F)cc(-c2ccc(F)cc2)nc1C	30	-30	0	3	4	-5
CC12C=CC(C)(C3C(=O)NC(=O)C31)C1C3C(=O)NC(=O)C3C12 (centres undefined)	nt	nt	nt	10	nt	nt
Cc1nc(NCCc2ccccc2F)c(C#N)c(C)c1[N+](=O)[O-]	74*	-74	1	-1	4	-1
CCCNC(=O)C1(C)CCCN(C(=O)c2cccc(OC(F)(F)F)c2)C1 (centres undefined)	nt	nt	nt	-2	nt	nt
COc1cc(-c2ccc3oc(-c4ccsc4)c(C#CC4(O)CCCCC4)c3c2)cc(OC)c1OC	76*	-76	-2	nt	-2	8
CCC(=O)Nc1ccc2c(c1)Cc1cc(NC(=O)CC)ccc1-2	74*	-74	0	-3	-1	nt
N#CC(C#N)=c1ccc2c(c1)N1C3=C(CCCC3)CC3CCCCC31N=2 (centres undefined)	53	-53	7	55*	3	1
O=C(Nc1ccc(Cl)c(S(=O)(=O)N2CCOCC2)c1)c1ccc2c(c1)OCO2	59	-59	0	24	-16	nt
Cc1cccc(NC(=O)c2cc(-c3cc(C)cc(C)c3O)n[nH]2)c1	72*	-72	0	-1	12	-8
CCNC1=C(Cl)C(=O)c2ccccc2C1=O	-1	25	1	30	-9	12
CCCc1c(C(=O)N/N=C/c2ccccc2C(F)(F)F)nnn1-c1nonc1N	76*	-76	0	1	14	-3
Cc1cccc2sc(N(CCN(C)C)C(=O)c3ccc4ccccc4c3)nc12	29	-29	1	-2	7	-5
COC(=O)[C@]12C[C@H](CC(=O)N3CCN(C(=O)C4CC4)CC3)C(=O)N(Cc3ccc4c(c3)OCO4)C1=C[C@H](COCc1ccccc1)O[C@@H]2C	nt	nt	nt	-1	nt	nt
O=C(NCCCN1CCCC1=O)c1cccc(S(=O)(=O)N2CCN(c3ccc(F)cc3)CC2)c1	-6	6	3	2	-8	nt
Cc1cccc(/C=C2\Sc3ccc(C(=O)NCC4CCCO4)cc3N(C)C2=O)c1 (centres undefined)	92*	-92	2	nt	2	1
C=C1CCN([C@@H](Cc2ccccc2)C(=O)NCc2ccc(Cl)cc2)S(=O)(=O)c2ccccc21	9	-9	-1	nt	-4	0
C/C(=N/Nc1ccc([N+](=O)[O-])cc1)c1c[nH]c2ccccc12	127*	-127	-1	2	-9	1
COc1ccc(OC)c(/C=N\NC(=O)c2ccc(-c3ccccc3)cc2)c1	78*	nt	0	1	4	-2
CCn1c(/C=C/N(C(C)=O)c2ccccc2)[n+](CC)c2ccc(Cl)cc21	-21	21	-1	3	-4	-1
O=C(CN1C(=O)NC2(CCOc3ccccc32)C1=O)c1ccc(F)cc1 (centres undefined)	-13	13	0	3	-2	-5
CCN(CC)S(=O)(=O)c1cccc(NC(=O)c2ccc(C#N)cc2)c1	77*	-77	1	-3	-16	-3
CCN1C(=O)/C(=C2/C(=O)N3c4c(cc(OC(C)=O)cc42)C(C)=CC3(C)C)SC1=S	86*	-86	1	3	6	-1
COc1ccc(S(=O)(=O)N2CCN(CC(=O)Nc3c(C)n[nH]c3C)CC2)cc1OC	-12	12	4	-3	-4	2
SMILES	SR-BI DiI inh	SR-BI uptake up	CDK5 inh	NSD2 inh	dFosB activator	Dyrk1A ADPGlo
O=C(/C=C/NNC(=O)c1ccccc1)c1ccc([N+](=O)[O-])cc1	123*	-123	1	4	-8	-2
Cc1ccc(S(=O)(=O)N(C)c2ccc(OCC(=O)NCC3(N(C)C)CCCCC3)cc2)cc1	83*	-83	-3	4	-2	nt
CN1/C(=C\C=C(/C#N)C(=O)Nc2ccc(Cl)cc2)C(C)(C)c2ccccc21	-35	35	1	-1	-4	-2
CCCCN(C(=O)Cc1ccc(S(=O)(=O)N2CCOCC2)s1)c1c(N)n(CCCC)c(=O)[nH]c1=O	-18	18	1	-1	-3	-5
COc1ccc(C(=O)Nc2ccc(C3(C#N)CCCC3)cc2)cc1	88*	-88	-6	2	4	-1
COc1ccc(-n2c(SCC(=O)Nc3ccc(S(=O)(=O)Nc4nccs4)cc3)nnc2-c2ccco2)cc1	nt	nt	nt	7	nt	nt
COc1ccc(Nc2nc(NCc3ccco3)nc(N)c2[N+](=O)[O-])cc1	nt	nt	nt	-1	nt	nt
CCN(CC)CCOC(=O)c1ccc(N/C=C(/C#N)c2nc(-c3ccc(OC)c(OC)c3)cs2)cc1	8	-8	1	0	165*	0
COc1ccc(C(=O)N2CCC(C(=O)Nc3ccc(OC)c(OC)c3)CC2)cc1	18	-18	-1	1	7	12
Cc1ccc(N(C(=O)c2ccccn2)C(C(=O)NC2CCCCC2)c2ccncc2)cc1 (centres undefined)	4	-4	0	-4	-5	6
NC(=O)Cn1c(O)c(N=NC(=O)CNC(=O)/C=C/c2ccccc2)c2ccccc21	-24	24	-1	-2	18*	6
Cn1c(=O)[nH]c(=O)c2c1nc(NCc1ccccc1)n2Cc1ccc(F)cc1	-36	36	0	-1	0	-3
CCN1CCCC1CNS(=O)(=O)c1c(C)cc(C)cc1C (centres undefined)	-26	26	2	4	-1	6
Cc1ccc(O)c(-c2cc(C(=O)Nc3ccc(S(=O)(=O)N4CC(C)OC(C)C4)cc3)[nH]n2)c1 (centres undefined)	45	-45	-4	1	7	-1
COc1ccccc1NC(=O)c1cc(-c2cc(OC)c(OC)c(OC)c2)nc2ccccc12	55	-55	0	-3	8	4
COc1ccc(NC(=O)c2cc(-c3ccccc3O)n[nH]2)cc1Cl	22	-22	1	0	25*	-1
CC(=O)c1sc(NC(=O)c2cc(-c3ccccc3)nn2-c2ccccc2)nc1C	80*	-80	-2	-1	-4	-5
O=C(Cc1ccc(NC(=O)C2CCCN(C(=O)C3CCCC3)C2)cc1)Nc1cccc(C(=O)N2CCCC2)c1 (centres undefined)	75*	-75	-1	nt	-6	-2
COc1cccc(Nc2nc(-c3cccc(N4C(=O)c5ccccc5C4=O)c3)cs2)c1	91*	-91	0	-5	-10	2
Cc1nc(C)c(-c2nnc(-c3ccc(C(C)(C)C)cc3)o2)cc1C(=O)NN	81*	-81	-1	-3	2	2
Cc1cc(C(=O)N2CCC2(C)C(=O)Nc2ccc3[nH]ncc3c2)nn1C (centres undefined)	nt	nt	nt	-2	nt	nt
COc1cc(OC)c(C(=O)OCC(=O)Nc2ccc(N3CCOCC3)cc2)cc1OC	12	-12	1	-1	-16	-3
O=C(CNS(=O)(=O)c1ccc(Cl)s1)N1CCN(c2ccccn2)CC1	nt	nt	nt	-4	nt	nt
Cc1ccc(NC2=C(N3CCOCC3)C(=O)c3ccccc3C2=O)cc1	60	-60	3	101*	-8	16

Bioassay records: PubChem BioAssay, Broad Institute
